Drawing on ChEMBL document CHEMBL1156864, “Boron-containing phenoxyacetanilide derivatives as hypoxia-inducible factor (HIF)-1alpha inhibitors” (Bioorg Med Chem Lett, 2010), this text covers IC50 and GI50 for 13 molecules.

Where only a bound is given, the exact number is not on record here.

Usually IC50 stands for the concentration at which inhibition is half-maximal. Higher therefore signals weaker potency. Broadly, the GI50 is the concentration that inhibits growth by half. High values mean less potent growth inhibition, low ones more potent growth inhibition.

The target in assay [1] is Hypoxia-inducible factor 1-alpha (Homo sapiens, UniProt Q16665). The assay is described as follows: Inhibition of hypoxia-induced HIF1alpha activation in human HeLa cells after 12 hrs by HRE-luciferase reporter gene assay. The format is cell-based. The procedure, abridged:
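HeLa cells stably carrying HRE(×5)-luciferase reporter, incubated 12 h with or without drug under hypoxic conditions. Supernatant removed, then luciferase assay. IC50 is concentration halving relative light units, read from semi-logarithmic dose–response plots; mean ± SD of triplicates.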

Another assay deals with HeLa. As to the kind of experiment: Growth inhibition of human HeLa cells after 48 hrs by MTT assay. The assay is classed as functional. The procedure, abridged:
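HeLa cells exposed 48 h under normoxia to 100 nM–100 μM compound; viable cells measured by MTT. GI50 read from semi-logarithmic dose–response plots; mean ± SD of triplicate samples.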

Sequence of Hypoxia-inducible factor 1-alpha (Q16665 whole entry): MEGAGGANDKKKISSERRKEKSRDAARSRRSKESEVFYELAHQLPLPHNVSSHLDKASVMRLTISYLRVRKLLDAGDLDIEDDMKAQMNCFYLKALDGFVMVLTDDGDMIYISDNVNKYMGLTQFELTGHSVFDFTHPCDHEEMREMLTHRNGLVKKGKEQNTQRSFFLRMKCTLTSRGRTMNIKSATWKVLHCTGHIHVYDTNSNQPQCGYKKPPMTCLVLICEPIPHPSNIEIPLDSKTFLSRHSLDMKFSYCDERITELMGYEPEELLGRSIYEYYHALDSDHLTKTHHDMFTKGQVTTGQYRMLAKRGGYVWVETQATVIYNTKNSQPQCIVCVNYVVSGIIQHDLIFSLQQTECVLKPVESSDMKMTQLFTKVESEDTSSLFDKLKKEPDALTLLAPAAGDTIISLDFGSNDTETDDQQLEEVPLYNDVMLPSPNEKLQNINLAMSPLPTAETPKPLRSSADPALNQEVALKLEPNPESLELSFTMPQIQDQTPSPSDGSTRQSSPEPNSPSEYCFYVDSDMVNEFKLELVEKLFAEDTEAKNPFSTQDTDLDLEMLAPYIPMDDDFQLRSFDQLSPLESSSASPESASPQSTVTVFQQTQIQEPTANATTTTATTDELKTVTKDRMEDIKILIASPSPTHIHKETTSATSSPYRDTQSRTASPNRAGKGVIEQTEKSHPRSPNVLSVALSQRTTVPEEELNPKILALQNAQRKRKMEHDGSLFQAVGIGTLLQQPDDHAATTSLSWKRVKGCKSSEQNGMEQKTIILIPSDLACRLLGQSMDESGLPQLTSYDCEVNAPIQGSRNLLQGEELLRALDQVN

Regarding `O=C(COc1ccc(C23CC4CC(CC(C4)C2)C3)cc1)Nc1cc(C(=O)O)ccc1O`, inhibition in assay [1] was half-maximal at 3.1 µM (IC50). In addition, the GI50 in the assay on HeLa was found to be 51.6 µM.

Regarding `O=C(COc1ccc(-c2ccccc2)cc1)Nc1cc(B(O)O)ccc1O`, the IC50 in assay [1] was > 100 µM. Besides, the GI50 with HeLa turned out to be 85.9 µM.

Take `O=C(COc1ccc(C2CCCCC2)cc1)Nc1cc(B(O)O)ccc1O`: in assay [1], inhibition was half-maximal at 84.8 µM (IC50). The same molecule gave a GI50 with HeLa of 29.2 µM.

With `Cc1ccc(OCC(=O)Nc2cc(B(O)O)ccc2O)cc1`, in assay [1], the IC50 was > 100 µM. Besides, the GI50 in the assay with HeLa was 25.7 µM.

In assay [1], `CC(C)(C)c1ccc(OCC(=O)Nc2cc(B(O)O)ccc2O)cc1` gave an IC50 of 40.3 µM. Besides, the GI50 in the assay on HeLa was found to be 21.3 µM.

Consider `CCc1ccc(OCC(=O)Nc2cc(B(O)O)ccc2O)cc1`, for which the IC50 in assay [1] is > 100 µM. In the assay on HeLa, this molecule gave a GI50 of 14.9 µM.

On to `CC1(C)OB(c2ccc(O)c(NC(=O)COc3ccc(-c4ccccc4)cc3)c2)OC1(C)C`, for which, in assay [1], the IC50 is > 100 µM. Also, halving of growth in the assay on HeLa (GI50) required 5.8 µM.

`CC1(C)OB(c2ccc(O)c(NC(=O)COc3ccc(C4CCCCC4)cc3)c2)OC1(C)C` displayed an IC50 in assay [1] of 70.4 µM. Further, the GI50 with HeLa is 13.4 µM.

As to `O=C(COc1ccc(C23CC4CC(CC(C4)C2)C3)cc1)Nc1cc(B(O)O)ccc1O`, in assay [1], half-maximal inhibition (IC50) required 4.6 µM. Besides, it took 15.2 µM to inhibit growth in the assay with HeLa by half (GI50).

In assay [1], `CC1(C)OB(c2ccc(O)c(NC(=O)COc3ccc(C45CC6CC(CC(C6)C4)C5)cc3)c2)OC1(C)C` had an IC50 of 3.1 µM. The GI50 in the assay with HeLa worked out at 16 µM.

In the case of `Cc1ccc(OCC(=O)Nc2cc(B3OC(C)(C)C(C)(C)O3)ccc2O)cc1`, the IC50 in assay [1] came to 90.6 µM. In the assay with HeLa, the GI50 amounted to 17.7 µM.

For `CCc1ccc(OCC(=O)Nc2cc(B3OC(C)(C)C(C)(C)O3)ccc2O)cc1`, in assay [1], the IC50 is 91.8 µM. This molecule also gave a GI50 in the assay with HeLa of 8.6 µM.

The molecule `CC(C)(C)c1ccc(OCC(=O)Nc2cc(B3OC(C)(C)C(C)(C)O3)ccc2O)cc1` had a concentration for half-maximal inhibition (IC50) in assay [1] of 35.3 µM. Further, halving of growth with HeLa (GI50) required 12.1 µM.
